# From ChEMBL document CHEMBL3763086, “Salicylanilide N-monosubstituted carbamates: Synthesis and in vitro antimicrobial activity” (2016)
# Tests used:
# Type in all cases: functional
# Staphylococcus aureus [1] = test: Antibacterial activity against Staphylococcus aureus CCM 4516/08 after 24 hrs by microbroth dilution method; conditions: CCM 4516/08, 24 h
# Procedure, shortened: (§1)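 Microbroth dilution modified per M07-A07 in Mueller-Hinton broth, pH 7.4 (±0.2). Inoculum in sterile water adjusted to 0.5 McFarland. MIC taken as growth reduction of at least 90% (IC90) versus control, read visually and at 540 nm after 24 and 48 h incubation in the dark.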
# Staphylococcus aureus [2] = test: Antibacterial activity against Staphylococcus aureus CCM 4516/08 after 48 hrs by microbroth dilution method; conditions: CCM 4516/08, 48 h
# Procedure, shortened: (§2)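 Microdilution broth method modified after M07-A07 in Mueller-Hinton broth adjusted to pH 7.4 (±0.2). Inoculum prepared in sterile water to 0.5 McFarland (1.5 × 10^8 CFU/mL). MIC taken as growth reduction versus control (IC95 per table header), read visually and spectrophotometrically at 540 nm after 24 and 48 h incubation in the dark.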
# Staphylococcus aureus [3] = test: Antibacterial activity against methicillin-resistant Staphylococcus aureus H 5996/08 after 24 hrs by microbroth dilution method; conditions: H 5996/08, 24 h; procedure, shortened: as §2
# Staphylococcus aureus [4] = test: Antibacterial activity against methicillin-resistant Staphylococcus aureus H 5996/08 after 48 hrs by microbroth dilution method; conditions: H 5996/08, 48 h; procedure, shortened: as §2
# [5] = tested on: Staphylococcus epidermidis; test: Antibacterial activity against Staphylococcus epidermidis H 6966/08 after 24 hrs by microbroth dilution method; conditions: H 6966/08, 24 h; procedure, shortened: as §1
# [6] = tested on: Staphylococcus epidermidis; test: Antibacterial activity against Staphylococcus epidermidis H 6966/08 after 48 hrs by microbroth dilution method; conditions: H 6966/08, 48 h; procedure, shortened: as §1
# Enterococcus sp. [7] = test: Antibacterial activity against Enterococcus sp. J 14365/08 after 24 hrs by microbroth dilution method; conditions: J 14365/08, 24 h; procedure, shortened: as §1
# Enterococcus sp. [8] = test: Antibacterial activity against Enterococcus sp. J 14365/08 after 48 hrs by microbroth dilution method; conditions: J 14365/08, 48 h; procedure, shortened: as §1
# Escherichia coli [9] = test: Antibacterial activity against Escherichia coli CCM 4517 after 24 hrs by microbroth dilution method; conditions: CCM 4517, 24 h; procedure, shortened: as §1
# Escherichia coli [10] = test: Antibacterial activity against Escherichia coli CCM 4517 after 48 hrs by microbroth dilution method; conditions: CCM 4517, 48 h; procedure, shortened: as §1
# Klebsiella pneumoniae [11] = test: Antibacterial activity against Klebsiella pneumoniae D 11750/08 after 24 hrs by microbroth dilution method; conditions: D 11750/08, 24 h; procedure, shortened: as §1
# Klebsiella pneumoniae [12] = test: Antibacterial activity against Klebsiella pneumoniae D 11750/08 after 48 hrs by microbroth dilution method; conditions: D 11750/08, 48 h; procedure, shortened: as §1
# Klebsiella pneumoniae [13] = test: Antibacterial activity against ESBL-positive Klebsiella pneumoniae J 14368/08 after 24 hrs by microbroth dilution method; conditions: J 14368/08, 24 h; procedure, shortened: as §1
# Klebsiella pneumoniae [14] = test: Antibacterial activity against ESBL-positive Klebsiella pneumoniae J 14368/08 after 48 hrs by microbroth dilution method; conditions: J 14368/08, 48 h; procedure, shortened: as §1
# Candida albicans [15] = test: Antifungal activity against Candida albicans ATCC 44859 after 24 hrs by microbroth dilution method; conditions: ATCC 44859, 24 h
# Candida albicans [16] = test: Antifungal activity against Candida albicans ATCC 44859 after 48 hrs by microbroth dilution method; conditions: ATCC 44859, 48 h
# Candida tropicalis [17] = test: Antifungal activity against Candida tropicalis 156 after 24 hrs by microbroth dilution method; conditions: Candida tropicalis, 156, 24 h
# Candida tropicalis [18] = test: Antifungal activity against Candida tropicalis 156 after 48 hrs by microbroth dilution method; conditions: Candida tropicalis, 156, 48 h
# Pichia kudriavzevii [19] = test: Antifungal activity against Candida krusei E28 after 24 hrs by microbroth dilution method; conditions: E28, 24 h
# Pichia kudriavzevii [20] = test: Antifungal activity against Candida krusei E28 after 48 hrs by microbroth dilution method; conditions: E28, 48 h
# Nakaseomyces glabratus [21] = test: Antifungal activity against Candida glabrata 20/I after 24 hrs by microbroth dilution method
# Nakaseomyces glabratus [22] = test: Antifungal activity against Candida glabrata 20/I after 48 hrs by microbroth dilution method
# Trichosporon asahii [23] = test: Antifungal activity against Trichosporon asahii 1188 after 24 hrs by microbroth dilution method; conditions: Trichosporon asahii, 1188, 24 h
# Trichosporon asahii [24] = test: Antifungal activity against Trichosporon asahii 1188 after 48 hrs by microbroth dilution method; conditions: Trichosporon asahii, 1188, 48 h
# Lichtheimia corymbifera [25] = test: Antifungal activity against Absidia corymbifera 272 after 24 hrs by microbroth dilution method; conditions: Lichtheimia corymbifera, 272, 24 h
# Lichtheimia corymbifera [26] = test: Antifungal activity against Absidia corymbifera 272 after 48 hrs by microbroth dilution method; conditions: Lichtheimia corymbifera, 272, 48 h
# [27] = tested on: Trichophyton mentagrophytes; test: Antifungal activity against Trichophyton mentagrophytes 445 after 72 hrs by microbroth dilution method; conditions: Trichophyton mentagrophytes, 445, 72 h
# [28] = tested on: Trichophyton mentagrophytes; test: Antifungal activity against Trichophyton mentagrophytes 445 after 120 hrs by microbroth dilution method; conditions: Trichophyton mentagrophytes, 445, 120 h
SMILES,MIC (Staphylococcus aureus [1]) [µM],MIC (Staphylococcus aureus [2]) [µM],MIC (Staphylococcus aureus [3]) [µM],MIC (Staphylococcus aureus [4]) [µM],MIC [5] [µM],MIC [6] [µM],MIC (Candida albicans [15]) [µM],MIC (Candida albicans [16]) [µM],MIC (Candida tropicalis [17]) [µM],MIC (Candida tropicalis [18]) [µM],MIC (Pichia kudriavzevii [19]) [µM],MIC (Pichia kudriavzevii [20]) [µM],MIC (Nakaseomyces glabratus [21]) [µM],MIC (Nakaseomyces glabratus [22]) [µM],MIC (Trichosporon asahii [23]) [µM],MIC (Trichosporon asahii [24]) [µM],MIC (Lichtheimia corymbifera [25]) [µM],MIC (Lichtheimia corymbifera [26]) [µM],MIC [27] [µM],MIC [28] [µM],also measured
O=C(NCCc1ccccc1)Oc1ccc(Cl)cc1C(=O)Nc1ccc(F)cc1,7.81,15.6,15.6,62.5,15.6,15.6,250,> 500,> 500,> 500,125,> 500,125,> 500,125,> 500,> 500,> 500,> 500,> 500,MIC (Enterococcus sp. [7]): > 500 µM; MIC (Enterococcus sp. [8]): > 500 µM; MIC (Escherichia coli [9]): > 500 µM; MIC (Escherichia coli [10]): > 500 µM; MIC (Klebsiella pneumoniae [11]): > 500 µM; MIC (Klebsiella pneumoniae [12]): > 500 µM; MIC (Klebsiella pneumoniae [13]): > 500 µM; MIC (Klebsiella pneumoniae [14]): > 500 µM
O=C(NCCc1ccccc1)Oc1ccc(Cl)cc1C(=O)Nc1ccc(Br)cc1,≤ 0.49,1.95,0.98,1.95,≤ 0.49,0.98,> 125,> 125,> 125,> 125,> 125,> 125,125,125,62.5,62.5,125,125,3.9,3.9,MIC (Enterococcus sp. [7]): > 500 µM; MIC (Enterococcus sp. [8]): > 500 µM; MIC (Escherichia coli [9]): > 500 µM; MIC (Escherichia coli [10]): > 500 µM; MIC (Klebsiella pneumoniae [11]): > 500 µM; MIC (Klebsiella pneumoniae [12]): > 500 µM; MIC (Klebsiella pneumoniae [13]): > 500 µM; MIC (Klebsiella pneumoniae [14]): > 500 µM
O=C(NC1CCCCC1)Oc1ccc(Cl)cc1C(=O)Nc1ccc(Br)cc1,≤ 0.49,0.98,≤ 0.49,1.95,≤ 0.49,0.98,> 125,> 125,> 125,> 125,> 125,> 125,> 125,> 125,62.5,62.5,> 125,> 125,1.95,1.95,MIC (Enterococcus sp. [7]): 500 µM; MIC (Enterococcus sp. [8]): 500 µM; MIC (Escherichia coli [9]): > 500 µM; MIC (Escherichia coli [10]): > 500 µM; MIC (Klebsiella pneumoniae [11]): > 500 µM; MIC (Klebsiella pneumoniae [12]): > 500 µM; MIC (Klebsiella pneumoniae [13]): > 500 µM; MIC (Klebsiella pneumoniae [14]): > 500 µM
O=C(NC1CCCCC1)Oc1ccc(Cl)cc1C(=O)Nc1ccc(Cl)cc1,1.95,7.81,3.9,15.6,0.98,0.98,> 125,> 125,> 125,> 125,125,125,> 125,> 125,125,125,125,125,7.81,7.81,MIC (Enterococcus sp. [7]): > 125 µM; MIC (Enterococcus sp. [8]): > 125 µM; MIC (Escherichia coli [9]): > 125 µM; MIC (Escherichia coli [10]): > 125 µM; MIC (Klebsiella pneumoniae [11]): > 125 µM; MIC (Klebsiella pneumoniae [12]): > 125 µM; MIC (Klebsiella pneumoniae [13]): > 125 µM; MIC (Klebsiella pneumoniae [14]): > 125 µM
CC1(C)S[C@@H]2[C@H](NC(=O)Cc3ccccc3)C(=O)N2[C@H]1C(=O)O [PENICILLIN G],0.98,0.98,62.5,125,250,250,–,–,–,–,–,–,–,–,–,–,–,–,–,–,MIC (Enterococcus sp. [7]): 7.81 µM; MIC (Enterococcus sp. [8]): 15.6 µM; MIC (Escherichia coli [9]): 125 µM; MIC (Escherichia coli [10]): 125 µM; MIC (Klebsiella pneumoniae [11]): 500 µM; MIC (Klebsiella pneumoniae [12]): 500 µM; MIC (Klebsiella pneumoniae [13]): > 500 µM; MIC (Klebsiella pneumoniae [14]): > 500 µM
O=C(Nc1ccccc1)Oc1ccccc1C(=O)Nc1ccccc1,500,500,500,500,500,500,> 500,> 500,> 500,> 500,> 500,> 500,> 500,> 500,> 500,> 500,> 500,> 500,125,125,MIC (Enterococcus sp. [7]): > 500 µM; MIC (Enterococcus sp. [8]): > 500 µM; MIC (Escherichia coli [9]): > 500 µM; MIC (Escherichia coli [10]): > 500 µM; MIC (Klebsiella pneumoniae [11]): > 500 µM; MIC (Klebsiella pneumoniae [12]): > 500 µM; MIC (Klebsiella pneumoniae [13]): > 500 µM; MIC (Klebsiella pneumoniae [14]): > 500 µM
O=C(NC1CCCCC1)Oc1ccccc1C(=O)Nc1ccccc1,250,250,500,500,500,500,> 500,> 500,> 500,> 500,> 500,> 500,> 500,> 500,> 500,> 500,> 500,> 500,> 500,> 500,MIC (Enterococcus sp. [7]): 500 µM; MIC (Enterococcus sp. [8]): 500 µM; MIC (Escherichia coli [9]): > 500 µM; MIC (Escherichia coli [10]): > 500 µM; MIC (Klebsiella pneumoniae [11]): > 500 µM; MIC (Klebsiella pneumoniae [12]): > 500 µM; MIC (Klebsiella pneumoniae [13]): > 500 µM; MIC (Klebsiella pneumoniae [14]): > 500 µM
O=C(NCCc1ccccc1)Oc1ccc(Cl)cc1C(=O)Nc1ccc(Cl)cc1,3.9,15.6,3.9,15.6,3.9,15.6,> 500,> 500,> 500,> 500,> 500,> 500,> 500,> 500,> 500,> 500,> 500,> 500,1.95,1.95,MIC (Enterococcus sp. [7]): 500 µM; MIC (Enterococcus sp. [8]): 500 µM; MIC (Escherichia coli [9]): 125 µM; MIC (Escherichia coli [10]): 500 µM; MIC (Klebsiella pneumoniae [11]): 500 µM; MIC (Klebsiella pneumoniae [12]): 500 µM; MIC (Klebsiella pneumoniae [13]): 31.2 µM; MIC (Klebsiella pneumoniae [14]): 31.2 µM
O=C(NCc1ccccc1)Oc1ccc(Cl)cc1C(=O)Nc1ccc(Cl)cc1,3.9,15.6,7.81,15.6,3.9,3.9,> 125,> 125,> 125,> 125,62.5,62.5,> 125,> 125,15.6,15.6,> 125,> 125,1.95,1.95,MIC (Enterococcus sp. [7]): > 125 µM; MIC (Enterococcus sp. [8]): > 125 µM; MIC (Escherichia coli [9]): > 125 µM; MIC (Escherichia coli [10]): > 125 µM; MIC (Klebsiella pneumoniae [11]): 125 µM; MIC (Klebsiella pneumoniae [12]): 125 µM; MIC (Klebsiella pneumoniae [13]): 62.5 µM; MIC (Klebsiella pneumoniae [14]): 125 µM
C[C@@H]1[C@H](O)[C@@H](C)/C=C/C=C/C=C/C=C/C=C/C=C/C=C/[C@H](O[C@@H]2O[C@H](C)[C@@H](O)[C@H](N)[C@@H]2O)C[C@@H]2O[C@](O)(C[C@@H](O)C[C@@H](O)[C@H](O)CC[C@@H](O)C[C@@H](O)CC(=O)O[C@H]1C)C[C@H](O)[C@H]2C(=O)O [AMPHOTERICIN B],–,–,–,–,–,–,0.12,0.49,1.95,1.95,1.95,1.95,0.98,1.95,0.49,0.98,7.81,7.81,1.95,1.95,–
OC(Cn1cncn1)(Cn1cncn1)c1ccc(F)cc1F [FLUCONAZOLE],–,–,–,–,–,–,0.24,0.24,> 500,> 500,125,250,31.2,500,250,500,> 500,> 500,7.81,125,–
